# Results reported in ChEMBL document CHEMBL3272171, “Tyrosylated analogues of somatostatin” (J Med Chem, 1976).
# Bridge positions count the residues as written; N and C are the ends. Square brackets hold non-standard residues; d marks the D form. Peptide text beside a SMILES is read from it.
# Tests used:
# Rattus norvegicus [1] = assay: Inhibition of insulin secretion in jugular vein dosed rat assessed as assessed as hormone level using blood sample from hepatic portal vein by radioimmunoassay relative to somatostatin; assay type: functional; set-up: scale not given: the % may be the effect or the level left
# Procedure, shortened: (§1)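 Rats under ether anaesthesia received test samples by jugular vein injection. Blood was drawn from the hepatic portal vein, and hormone levels were measured by specific radioimmunoassay. Six rats per point. Potency was derived from four-point bioassays with somatostatin as reference standard, with log dose-response parallelism checked.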
# [2] = Retardation factor of the compound using 2.5% pyridine, 5% 1-butanol and 90% water at pH 4.7 buffer relative to lysine and alanine by ninhydrin spray
# [3] = Partition coefficient, K of the compound using system BAW at 4:1:5 ratio; assay type: physicochemical
# [4] = Inhibition of growth hormone spontaneous secretion in rat anterior pituitary cells assessed as hormone level by radioimmunoassay relative to somatostatin; assay type: functional, Pituitary gland cell; set-up: scale not given: the % may be the effect or the level left
# Rattus norvegicus [5] = assay: Inhibition of glucagon secretion in jugular vein dosed rat assessed using blood sample from hepatic portal vein assessed as hormone level by radioimmunoassay relative to somatostatin; assay type: functional; set-up: scale not given: the % may be the effect or the level left; procedure, shortened: as §1
SMILES,Rf [2],K [3],Activity (Rattus norvegicus [1]) [%],Activity [4] [%],Activity (Rattus norvegicus [5]) [%]
C[C@H](N)C(=O)NCC(=O)N[C@H]1CSSC[C@@H](C(=O)O)NC(=O)[C@H](CO)NC(=O)[C@H]([C@@H](C)O)NC(=O)[C@H](Cc2ccccc2)NC(=O)[C@H]([C@@H](C)O)NC(=O)[C@H](CCCCN)NC(=O)[C@H](Cc2c[nH]c3ccccc23)NC(=O)[C@H](Cc2ccccc2)NC(=O)[C@H](Cc2ccc(O)cc2)NC(=O)[C@H](CC(N)=O)NC(=O)[C@H](CCCCN)NC1=O (H-AGCKNYFWKTFTSC-OH; disulfide 3-14),0.38,0.23,12,29,14
C[C@@H](O)[C@@H]1NC(=O)[C@H](Cc2ccccc2)NC(=O)[C@H]([C@@H](C)O)NC(=O)[C@H](CCCCN)NC(=O)[C@H](Cc2c[nH]c3ccccc23)NC(=O)[C@H](Cc2ccccc2)NC(=O)[C@H](Cc2ccccc2)NC(=O)[C@H](CC(N)=O)NC(=O)[C@H](CCCCN)NC(=O)[C@@H](NC(=O)CNC(=O)[C@@H](N)Cc2ccc(O)cc2)CSSC[C@@H](C(=O)O)NC(=O)[C@H](CO)NC1=O,0.33,0.41,70,116,78
C[C@H](N)C(=O)NCC(=O)N[C@H]1CSSC[C@@H](C(=O)O)NC(=O)[C@H](CO)NC(=O)[C@H]([C@@H](C)O)NC(=O)[C@H](Cc2ccccc2)NC(=O)[C@H]([C@@H](C)O)NC(=O)[C@H](CCCCN)NC(=O)[C@H](Cc2c[nH]c3ccccc23)NC(=O)[C@H](Cc2ccc(O)cc2)NC(=O)[C@H](Cc2ccccc2)NC(=O)[C@H](CC(N)=O)NC(=O)[C@H](CCCCN)NC1=O (H-AGCKNFYWKTFTSC-OH; disulfide 3-14),0.44,0.23,75,108,109
C[C@H](N)C(=O)NCC(=O)N[C@H]1CSSC[C@@H](C(=O)O)NC(=O)[C@H](CO)NC(=O)[C@H]([C@@H](C)O)NC(=O)[C@H](Cc2ccccc2)NC(=O)[C@H]([C@@H](C)O)NC(=O)[C@H](CCCCN)NC(=O)[C@H](Cc2c[nH]c3ccccc23)NC(=O)[C@H](Cc2ccccc2)NC(=O)[C@H](Cc2ccccc2)NC(=O)[C@H](CC(N)=O)NC(=O)[C@H](CCCCN)NC1=O [SOMATOSTATIN],0.43,–,–,–,–

# Now from value to molecule, other results behind:
Rf [2],K [3],SMILES,Activity (Rattus norvegicus [1]) [%],Activity [4] [%],Activity (Rattus norvegicus [5]) [%]
0.38,0.34,C[C@@H](O)[C@@H]1NC(=O)[C@H](Cc2ccccc2)NC(=O)[C@H]([C@@H](C)O)NC(=O)[C@H](CCCCN)NC(=O)[C@@H](Cc2c[nH]c3ccccc23)NC(=O)[C@H](Cc2ccccc2)NC(=O)[C@H](Cc2ccccc2)NC(=O)[C@H](CC(N)=O)NC(=O)[C@H](CCCCN)NC(=O)[C@@H](NC(=O)CNC(=O)[C@@H](N)Cc2ccc(O)cc2)CSSC[C@@H](C(=O)O)NC(=O)[C@H](CO)NC1=O,659,400,–
0.41,0.24,C[C@H](N)C(=O)NCC(=O)N[C@H]1CSSC[C@@H](C(=O)O)NC(=O)[C@H](CO)NC(=O)[C@H]([C@@H](C)O)NC(=O)[C@H](Cc2ccccc2)NC(=O)[C@H]([C@@H](C)O)NC(=O)[C@H](CCCCN)NC(=O)[C@@H](Cc2ccc(O)cc2)NC(=O)[C@H](Cc2ccccc2)NC(=O)[C@H](Cc2ccccc2)NC(=O)[C@H](CC(N)=O)NC(=O)[C@H](CCCCN)NC1=O (H-AGCKNFF[dY]KTFTSC-OH; disulfide 3-14),28,10,<10
0.45,0.24,C[C@H](N)C(=O)NCC(=O)N[C@H]1CSSC[C@@H](C(=O)O)NC(=O)[C@H](CO)NC(=O)[C@H]([C@@H](C)O)NC(=O)[C@H](Cc2ccc(O)cc2)NC(=O)[C@H]([C@@H](C)O)NC(=O)[C@H](CCCCN)NC(=O)[C@H](Cc2c[nH]c3ccccc23)NC(=O)[C@H](Cc2ccccc2)NC(=O)[C@H](Cc2ccccc2)NC(=O)[C@H](CC(N)=O)NC(=O)[C@H](CCCCN)NC1=O (H-AGCKNFFWKTYTSC-OH; disulfide 3-14),252,65,65
